Screens as filed in PubChem.
A selection: hits, their analogues and other compounds. The true share with any hit is near 2.3%.
MC4R antagonist: MC4R antagonists of cAMP signaling, primary screen, cell-based, TR-FRET, antagonist arm of biased-ligand search; Melanocortin receptor 4 (Homo sapiens), P32245; MC4R-expressing cells, MTII-stimulated cAMP, LANCE TR-FRET; inhibition, % at 6.5 µM; actives 0.48% (n = 360,000);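 active = inhibition above its plate's cutoff, the mean of tested wells on that plate plus 3 SD, cut at about 29% in these data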
Target sequence (P32245 whole entry, looked up): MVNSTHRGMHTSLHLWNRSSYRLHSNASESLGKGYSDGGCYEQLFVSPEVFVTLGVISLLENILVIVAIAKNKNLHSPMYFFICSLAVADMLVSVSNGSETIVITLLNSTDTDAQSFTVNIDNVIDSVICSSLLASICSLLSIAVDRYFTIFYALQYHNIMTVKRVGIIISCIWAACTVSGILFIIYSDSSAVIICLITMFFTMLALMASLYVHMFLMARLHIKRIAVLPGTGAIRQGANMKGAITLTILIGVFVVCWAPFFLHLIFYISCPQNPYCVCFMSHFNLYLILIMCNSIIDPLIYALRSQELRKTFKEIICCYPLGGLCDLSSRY
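System: U2OS-MC4R stable cell line; Technique: Eu-cAMP/anti-cAMP TR-FRET, emission 671 nm; Repeats: single well per compound; Also added: Melanotan II; Dosing: one concentration, 6.5 µM nominal; Schedule: 30-min compound, 1-h challenge, 1-h detection, room temperature.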
MC4R barr agon: MC4R agonists recruiting beta-arrestin, primary screen, cell-based, luminescence, agonist arm of biased-ligand search. AID 540308, 2011. activation, % at 8.9 µM. U2OS MC4R beta-arrestin complementation; percent of melanotan II response, DMSO zero. Melanocortin receptor 4 (Homo sapiens), P32245. actives 0.98% (n = 360,000);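 active = activation above a per-plate cutoff, the mean activation of sample wells on that plate plus 3 SD, cut at about 8% in these data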
MsrA inh: bovine MsrA enzyme inhibitors, primary screen, biochemical, absorbance, HTS; Methionine sulfoxide reductase A (Bos taurus); purified bovine MsrA, absorbance read-out; inhibition, % at 15.5 µM; actives 0.75% (n = 360,000); AID 651718, 2012
MsrA act: bovine MsrA enzyme activators, primary screen, biochemical, absorbance, HTS; AID 602163, 2012; Methionine sulfoxide reductase A (Bos taurus); purified bovine MsrA, absorbance read-out; activation, % at 10.6 µM; actives 0.3% (n = 360,000); in the data active = activation above about 7.5%
MsrA conf: bovine MsrA inhibitors, retest, confirmation, biochemical, absorbance, HTS; inhibition, % at 15.5 µM; actives 41% (n = 2,300); shares compounds with MsrA inh; purified bovine MsrA, absorbance read-out;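 note: coupled to thioredoxin reductase with NADPH and selenocystamine and DMSO as substrate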
Each line names hits and unclear results; the compound was inactive in the other large screens (follow-up assays come after a bar, where shown). Cut-off read from the data, not from the text of the source, unless noted: active = inhibition above about 4.5%; inactive = the rest.

C(=N\Nc1ncnc2sc3c(c12)CCC3)/c1cccs1	none
CC(=O)NN1C(=O)c2ccc3c4c(ccc(c24)C1=O)C(=O)N(NC(C)=O)C3=O	MsrA inh 29.0 | MsrA conf 22.4
COCc1nnc(NC(=O)c2cc3ccccc3o2)s1	MsrA inh 5.1 | MsrA conf inactive
Cc1ccc(C(=O)Nc2nc3ccc(S(C)(=O)=O)cc3s2)cc1C	none
CC(C)CC(NC(=O)C(NC(=O)C(Cc1ccc(OCc2ccccc2)cc1)NC(=O)OC(C)(C)C)C(C)C)C(N)=O (stereo unspecified)	none
O=C(N/N=C/c1cn(-c2cccs2)nc1-c1ccccc1)c1ccccc1Br	MsrA inh 6.5 | MsrA conf inactive
COc1ccc(C(=O)N2CCN(c3cnn(-c4ccccc4)c(=O)c3Cl)CC2)cc1	MsrA inh 4.7 | MsrA conf inactive
CCc1c(C)c2cc(Cl)c(O)c(CN(C)C)c2oc1=O	none
CNC(=O)CSCc1c(F)cccc1Cl	none
COc1ccc(OC)c2c1sc(=NC(=O)c1ccco1)n2C	none
CCOc1ccc(N(C)S(=O)(=O)c2cc(-c3cc(C)no3)ccc2C(C)C)cc1	MsrA inh 11 | MsrA conf 12
Oc1ccccc1C1=Nc2ccccc2N=C(c2ccco2)C1	MC4R barr agon 8.5, MsrA inh 4.7 | MsrA conf inactive
Cn1c(=O)n(-c2ccccc2)c(=O)c2c3c(sc21)COC(C)(C)C3	none
O=C(CSc1nnnn1C1CC1)Nc1cccc(S(=O)(=O)N2CCCC2)c1	none
COc1cc2c(cc1OC)/C(=C/C(C)=O)OC2	MsrA inh 6.9 (no result: MC4R antagonist, MC4R barr agon, MsrA act) | MsrA conf inactive
CC(=O)Nc1ccc(/C=C/C(=O)c2ccc3c(c2)OCCO3)cc1	none
COc1ccc(-c2cn3ccccc3n2)cc1[N+](=O)[O-]	none
N#C/C(=C\c1ccco1)C(=O)Nc1ccc(S(N)(=O)=O)cc1	none
O=c1[nH]ncc(N/N=C\c2ccncc2)c1Cl	MsrA inh 9.6 | MsrA conf 6.0
CC[C@@]1(C(=O)OC)N[C@H](CN(C)C(=O)c2ccc(C(C)(C)C)cc2)[C@@H]2C(=O)N(Cc3ccccc3)C(=O)[C@@H]21	none
CN(C)c1ccc(C=Nc2cnn(C)c2C(N)=O)cc1	MsrA inh 4.9 | MsrA conf inactive
COc1ccc(/C=C2\Oc3cc(OCC(=O)N4CCC[C@H]4C(=O)O)ccc3C2=O)c(OC)c1	none (no result: MsrA inh)
CSc1ccc(CN(C)CC(=O)Nc2ccccc2C(=O)NC2CC2)cc1	none
CN(C(=O)c1ccc(NC(=O)Cc2cccc(NC(=O)C3CCCN(C(=O)C4CCCCC4)C3)c2)cc1)C1CCCC1 (stereo unspecified)	none
O=C(c1ccc2c(c1)OCCO2)N1CCN(S(=O)(=O)c2c(F)cccc2F)CC1	none
CCS(=O)(=O)Nc1ccc(-c2nnc(SCC(=O)OC)o2)cc1	none
O=C(O)c1cccc(Nc2nc(-c3cccnc3)nc3ccccc23)c1	MsrA inh 5.6 | MsrA conf inactive
NS(=O)(=O)c1ccc2nc(NC(=O)c3ccncc3)sc2c1	MsrA inh 5.6 | MsrA conf inactive
O=C(CC(=O)NC1CCCCC1)N/N=C/c1ccccc1[N+](=O)[O-]	none
O=C(COc1cc2oc(=O)cc(-c3ccccc3)c2cc1Cl)NCC1CCC(C(=O)O)CC1 (stereo unspecified)	none
CCOc1cc(/C=N/NC(=O)C(=O)NCc2cccnc2)ccc1O	MsrA inh 5.7 | MsrA conf inactive
O=C(C(=O)c1ccc(O)c(O)c1)c1ccc(O)c(O)c1	MsrA inh 7.6 | MsrA conf 8.3
Cc1[nH]n(-c2ccc([N+](=O)[O-])cc2)c(=O)c1C=NCC1CCCO1 (stereo unspecified)	MsrA inh 6.8 | MsrA conf 5.3
COc1cccc(/C=C2\Oc3cc(OCC(=O)N4CCC[C@H]4C(=O)O)ccc3C2=O)c1	MsrA inh 5.7 | MsrA conf 5.9
CCOC(=O)c1cc(C(C)=O)c(=O)n(C)c1N	MsrA inh 5.9 | MsrA conf 4.8
O=C(COc1ccc2c(-c3ccccc3)cc(=O)oc2c1)NCC1CCC(C(=O)O)CC1 (stereo unspecified)	MsrA inh 5.0 | MsrA conf inactive
CC(=O)Nc1ccc(NC(=O)CSc2ccccn2)cc1	none
CCOc1cccc(C(=O)Nc2ccc(NC(=O)c3ccccc3)c(C)c2)c1	none
CN(C)c1ccc(/C=N/NC(=O)CCCCCNC(=O)c2ccccc2)cc1	MsrA inh 4.8 | MsrA conf inactive
COc1cc(-c2cc(C(=O)Nc3ccncc3)c3ccccc3n2)cc(OC)c1OC	none
Cc1ccc(C)c(S(=O)(=O)Nc2ccc(O)cc2)c1	none
CN1CCc2c(sc3nc(SCC(=O)NCc4ccco4)n(-c4ccccc4)c(=O)c23)C1	MsrA inh 6.4 | MsrA conf inactive
COc1ccc(C(=O)/C(=C\N(C)C)n2nc(C)cc2C)cc1	none
CCN(CC)/C(=N\S(=O)(=O)c1ccccc1C)c1ccccc1	none
Nc1c([N+](=O)[O-])c(=O)sc2ccccc12	none
Cc1cc(C)n(CC(=O)N2CCc3ccccc32)c(=O)c1C#N	none
CN(C)c1ccc(/C=N/NC(=O)CNC(=O)/C=C/c2ccco2)cc1	MsrA inh 6.7 | MsrA conf 7.1
O=C(O)c1ccc(/C=C/C(=O)c2ccc3c(c2)OCCCO3)cc1	MsrA inh 6.5 | MsrA conf inactive
Cn1ccnc1Sc1cc(NCCCO)c([N+](=O)[O-])c2nonc12	MsrA inh 5.7 | MsrA conf inactive
Cc1noc(NS(=O)(=O)c2ccc(NC(=O)c3cnc4n(c3=O)CCS4)cc2)c1C	MsrA inh 6.9 | MsrA conf 4.6
COc1ccc(-c2csc(C)n2)cc1Br	MsrA inh 7.9 | MsrA conf 5.2
c1ccc(CCn2nnc3ccccc32)cc1	none
CCn1c(=NC(=O)c2ccco2)sc2cccc(F)c21	MsrA inh 4.9 | MsrA conf inactive
CCOc1ccccc1NC=C1C(=O)OC(C)(C)OC1=O	none
CC(=O)Nc1ncc(Cc2cccc(Cl)c2Cl)s1	none
O=C(COc1ccc(S(=O)(=O)NC2CCCCC2)cc1)NCc1ccccn1	none
CC(C)=CCSc1nnc([C@@H](NC(=O)OC(C)(C)C)C(C)C)o1	none
CCN(CC(=O)Nc1c(F)cccc1F)C(=O)c1ccc(N2CCCC2)c([N+](=O)[O-])c1	none
O=C(O)c1cccc(-c2ccc(/C=N/Nc3nn[nH]n3)o2)c1	MsrA inh 5.9 | MsrA conf 4.6
NC(CSC1(c2cccc3ccccc23)c2ccccc2-c2ccccc21)C(=O)O (stereo unspecified)	none
